High-throughput results: PubChem, Broad Institute
CAL PDZ FP-1 = CAL PDZ (human) peptide binding inhibition. Q9HD26. purified CAL PDZ, TMR-peptide fluorescence polarization, 1 h. inhibition, % at 24.9 µM. 300,000 tested, 0.92% active. AID 602252;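 active = mean inhibition of at least 30% with at least half of replicates also reaching 30%; inconclusive = no clear call, values can overlap the other calls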;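 also: 0% = DMSO neutral control and 100% = excess unlabeled competitor peptide PRC23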
ALR H2O2 inh = blocks human ALR sulfhydryl oxidase activity; 290,000 tested, 3.8% active; purified ALR, DTT oxidation, H2O2 HRP-luminol luminescence; inhibition, % (concentration not given with the values); AID 485317;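 active = mean replicate inhibition above about 79%, with every replicate also reaching it, limit read from the data; inconclusive = only one of the two criteria met; inactive = mean below limit and not every replicate reaching it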
Target sequence (P55789 whole entry, looked up): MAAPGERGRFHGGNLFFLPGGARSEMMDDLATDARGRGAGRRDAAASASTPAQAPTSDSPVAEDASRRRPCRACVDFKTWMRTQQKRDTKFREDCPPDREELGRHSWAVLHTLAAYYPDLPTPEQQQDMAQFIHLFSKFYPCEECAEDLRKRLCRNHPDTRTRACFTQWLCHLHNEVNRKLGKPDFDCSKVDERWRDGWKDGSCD
Rtt109 HAT inh = inhibitors of Candida albicans Rtt109/Vps75 histone acetyltransferase. inhibition, % at 34.9 µM. AID 540336. purified Rtt109/Vps75, ThioGlo CoA-SH fluorescence, 4 h. Q5AAJ8. 330,000 tested, 0.16% active;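 active = inhibition of at least 50% in every replicate; inconclusive = best replicate reaches 50% inhibition but some replicates fall short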
Target sequence (Q5AAJ8 whole entry, looked up): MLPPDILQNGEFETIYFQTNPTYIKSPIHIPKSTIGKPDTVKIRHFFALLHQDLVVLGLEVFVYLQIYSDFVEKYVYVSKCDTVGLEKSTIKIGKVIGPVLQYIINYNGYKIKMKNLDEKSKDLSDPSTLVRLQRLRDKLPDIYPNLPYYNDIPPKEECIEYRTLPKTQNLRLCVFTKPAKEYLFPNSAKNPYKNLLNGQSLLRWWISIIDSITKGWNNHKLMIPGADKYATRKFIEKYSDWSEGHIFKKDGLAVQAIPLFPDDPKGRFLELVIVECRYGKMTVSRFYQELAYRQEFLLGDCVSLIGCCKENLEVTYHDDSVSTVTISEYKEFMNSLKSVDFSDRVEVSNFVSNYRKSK
CAL PDZ FP-2 = human CAL PDZ-peptide interaction inhibition; purified CAL PDZ, TMR-peptide fluorescence polarization, 1 h; Q9HD26; 330,000 tested, 0.02% active; inhibition, % at 20 µM;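 active = highest replicate inhibition of at least 40%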;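 also: plate controls were DMSO neutral control wells for no effect and unlabeled competitor peptide control wells for full effect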
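Control set: unlabelled peptide and DMSO controls / Material: purified CerCALP PDZ construct / Timing: 1 h incubation at room temperature before polarization reading / Doses: 20 µM, one dose / Detection: fluorescence polarization (mP)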
Dyrk1A ADPGlo = blocks rat Dyrk1A kinase activity | Q63470 | ADP-Glo luminescence, NFATc1 peptide | inhibition, % at 12.5 µM | 310,000 tested, 0.43% active | AID 504441; in the data active = inhibition above about 50%;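 also: plate controls were vehicle with enzyme for no effect and no enzyme for full effect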
* marks the source's active call; other numbers are inactive results; ? = inconclusive; . = no result shown. Sampled rows, rich in hits. Any-hit rate of the full collection: about 4.3%.

SMILES	CAL PDZ FP-1	ALR H2O2 inh	Rtt109 HAT inh	CAL PDZ FP-2	Dyrk1A ADPGlo
CN1C(=O)/C(=C/c2cn(CC(=O)NCc3ccco3)c3ccccc23)NC1=S	.	97*	.	.	.
CCc1nnc(NC(=O)c2cccc(NC(=O)C(C)C)c2)s1	45*	-25	-9	-1	-1
CN(C)c1nc(Oc2ccc(/C=N/O)cc2)nc(N(C)C)n1	-3	99*	-6	0	6
COc1ccc(NC2CCCN(C(=O)C3(C)CCCCC3)C2)cc1 (stereo not drawn)	-3	97*	5	-2	-2
Cc1sc(NC(=O)CN2CCCC2)nc1-c1ccc2c(c1)CCN2C(=O)c1cccc(F)c1	165*	?	3	-2	3
CCN(Cc1ccccc1)C(=O)COC(=O)Cn1cnc2ccccc21	0	-4	12	1	-5
O=C(Cc1ccc([N+](=O)[O-])cc1)N1CCN=C1SCc1ccccc1	-3	-4	9	-3	-7
Cc1c(C(=O)O)cccc1-c1ccc(/C=N/n2cnnc2)o1	0	.	-3	2	6
O=C(c1cc(C(=O)c2ccco2)cc(C(=O)c2ccco2)c1)c1ccco1	-1	97*	-5	-3	-2
COc1ccccc1CNC(=O)Nc1cccs1	-4	97*	-1	0	-2
O=C(NNC(=S)NC(=O)c1ccccc1[N+](=O)[O-])c1ccccc1O	6	55	-9	0	-3
CCOc1ccc2nc(N(CCN(CC)CC)C(=O)/C=C/c3cccs3)sc2c1	31*	5	-4	-1	-2
COc1ccc(CC(=O)N/N=C(\C)CC(=O)Nc2ccc(N(C)C)cc2)cc1OC	.	.	10	0	4
COc1ccc(N2CCN(C(CNC(=O)C(=O)NCc3cccs3)c3ccco3)CC2)cc1 (stereo not drawn)	-4	36	0	-2	-6
Cc1ccc(C(=O)N/C(=C/c2ccc(N(C)C)cc2)C(=O)NCC2CCCO2)cc1 (stereo not drawn)	3	87*	11	-3	2
COc1ccc(CCNC(=O)CCSCc2ccccc2F)cc1OC	41*	-5	2	.	4
CCCN1CCc2nc(SCC(=O)Nc3ccc(C)c(Cl)c3)[nH]c(=O)c2C1	-1	98*	16	-1	8
O=C(O)CCn1cc(/C=C2/NC(=S)N(c3ccccc3)C2=O)c(-c2ccccc2)n1	-3	97*	37	-3	-1
COCCn1c(C)cc(C(=O)COC(=O)c2ccc3ncsc3c2)c1C	-2	-5	-1	-3	3
COc1ccc(NC(=O)CSc2nc3[nH]c(=O)[nH]c(=O)c3s2)cc1OC	-7	99*	4	0	4
COc1cc(OC)c(OC)cc1/C=N/NC(=S)NCCN1CCOCC1	.	6	1	-2	6
CN(Cc1ccccc1)C(=S)NC(=O)C1CCCCC1	-1	-18	-1	-2	-36
COc1ccccc1Nc1n[nH]c(=S)s1	78*	.	2	-1	.
COc1ccc(Cl)cc1NC(=O)NN1CCN(C)CC1	-5	-5	-1	-3	-3
CC1(S(=O)(=O)O)CC(=O)c2ccccc2C1=O (stereo not drawn)	-3	93*	-7	1	20
SMILES	CAL PDZ FP-1	ALR H2O2 inh	Rtt109 HAT inh	CAL PDZ FP-2	Dyrk1A ADPGlo
Cn1c(-c2cccc(Br)c2)cnc1NCc1cccnc1	0	85*	2	0	0
COCCCNC(=O)C(=O)Nc1ccc2c(c1)N(S(=O)(=O)c1cccs1)CCC2	-1	.	8	-3	3
Cc1cnc(NC(=O)C2CC=CCC2)s1 (stereo not drawn)	6	0	1	-1	-1
O=C(NC(=S)N(Cc1ccccc1)c1ccccn1)C1CCCCC1	0	99*	7	0	-5
CCCN1C(=O)c2ccccc2NC1c1ccc(O)c(OCC)c1 (stereo not drawn)	0	86*	.	-2	4
O=C(O)Cc1ccc(OCc2ccc(Cl)nc2)cc1	4	-7	1	0	0
O=C(Nc1ccc(C(=O)N2CCOCC2)cc1)c1cc(-c2cccnc2)nc2ccc(Cl)cc12	-1	.	-3	0	.
CCc1nnc(SCc2ccc(C(=O)OC)o2)n1N	4	97*	0	0	-8
CC(C)(C)CC(=O)NCCCN1CCOCC1	37*	14	-5	4	.
Cc1ccccc1NC(=S)N(Cc1ccco1)C(C)c1cccs1 (stereo not drawn)	47*	.	1	19	3
COc1ccccc1C(=O)Nc1ccc(N2CCCCC2)cc1	0	83*	3	0	9
Cc1cc(C)cc(OCC(O)CN2CC(C)OC(C)C2)c1 (stereo not drawn)	-4	1	12	0	0
COc1ccc(CC(=O)OCC(=O)Nc2ccc(Cl)c(S(=O)(=O)N(C)C)c2)cc1	.	-4	-2	0	-1
CCOCCCNC(=O)CCCOc1ccccc1	70*	-3	-10	-1	3
CCC(COC)Oc1cc(NCc2ccccc2)c2ncn(C(C)C)c2c1 (stereo not drawn)	2	83*	9	0	21
CCn1c(CC(=O)Nc2ccc(F)cc2)nnc1SCC(=O)NC1CCCC1	-3	-5	5	-1	0
O=C(CCc1ccccc1)N1CCN(Cc2ccc(F)cc2Cl)CC1	-4	-9	12	-2	0
O=C(c1ccc(Br)c(S(=O)(=O)N2CCOCC2)c1)N1CCN(C/C=C/c2ccccc2)CC1	.	.	0	-2	2
CC1(C)CC(=O)C2=C(C1)Nc1ccccc1NC2c1ccc(F)c(F)c1 (stereo not drawn)	15	99*	-5	0	4
COc1ccc(NS(=O)(=O)c2cccc(C(=O)NCC(c3ccco3)N3CCCC3)c2)cc1 (stereo not drawn)	-2	-2	-3	-1	3
CC(=O)c1ccccc1NC(=O)COC(=O)CN1C(=O)C2CCCCC2C1=O (stereo not drawn)	40*	.	1	-1	-5
COc1cccc(/C=C/C(=O)OCC(=O)NCCC2=CCCCC2)c1	5	.	9	-3	6
Cc1[nH]c2ccc(C(=O)N3CCC(C(N)=O)CC3)cc2c1C	-6	?	3	0	.
CCCCc1c(O)nc(SCC(=O)Nc2ccc3c(c2)CCC3)[nH]c1=O	-2	99*	6	.	0
O=c1c(-c2ccc(O)cc2)coc2cc(O)cc(O)c12	-9	57	-3	-1	37
CCOC(=O)CC(NC(=O)CCc1c(C)nc2ncnn2c1C)c1ccc(C)cc1 (stereo not drawn)	-3	0	-14	-1	-1
O=C(Nc1ccccc1)C1Cc2ccccc2CN1C(=O)c1ccco1 (stereo not drawn)	-3	97*	1	-1	2
CCn1nc(C)cc1C(=O)N1CCCC(CCC(=O)NCc2ccccc2F)C1 (stereo not drawn)	2	0	-5	-1	0
Nc1nnc(SCC(=O)Nc2cc(S(=O)(=O)N3CCOCC3)ccc2Cl)s1	4	-3	1	0	-3
O=[N+]([O-])C(=C1Nc2ccccc2N1)/C(Cl)=C(/Cl)Br	0	89*	.	-3	-53
